Data from PMC4851236 (Nature, 2016).
“Also recorded” adds a separate entry of the source.

Tests used:
TR146 cells [1] = assay: Cell damage assay; format: cell-based, human; conditions: for Induction of damage (LDH release): Ece1-I-VIII at 70 µM (Fig. 2b); for Damage of epithelial cells (LDH release) by peptide fragments: 70 µM, 24 h, individually or in combination
Summary of the method: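 Confluent TR146 cells serum-starved overnight, then exposed to test peptides for 24 h in serum-free DMEM. Culture supernatants assayed for lactate dehydrogenase activity with a colorimetric cytotoxicity kit. Activity quantified against a recombinant porcine LDH standard curve.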

[2] = Impedance spectroscopy of tethered bilayer lipid membranes; conditions: tBLMs, DOPC with or without cholesterol, 100 mM KCl, 5 mM HEPES, pH 7.0, room temperature
Summary of the method: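 tBLMs (10% tethering, 90% spacer lipids) were formed by solvent exchange from 3 mM lipid in ethanol, then buffered in 100 mM KCl, 5 mM HEPES, pH 7.0. Membranes were rinsed three times with buffer. Conductance and capacitance were recorded for 20 min before test peptide was injected at various concentrations, all at room temperature. Concentration-dependent conductance changes were averaged.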

Planar lipid bilayers = conditions: 5 mM HEPES, 100 mM KCl, pH 7.0, 37°C, Ece1-III62–93 0.125 µM (DOPC), Ece1-III62–92K 4 µM
Summary of the method: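 Montal-Mueller planar bilayers were bathed in 5 mM HEPES, 100 mM KCl, pH 7.0 (specific conductivity 17.2 mS/cm) at 37°C. Test peptide was added and membrane current was recorded for permeabilization events up to rupture.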

TR146 cells [3] = assay: Western blotting of phospho-MKP1 and c-Fos induction; format: cell-based, human; conditions: for Induction of p-MKP1 and c-Fos: serum-free DMEM, 2 h post-stimulation, Western blot, Ece1-I-VIII incubated at 1.5 – 70 µM (Fig. 2a: 1.5 µM); for Induction of p-MKP1 and c-Fos by peptide fragments: 15 µM, 2 h, individually or in combination
Summary of the method: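 Serum-starved TR146 cells treated for 2 h in serum-free DMEM, then lysed on ice for 30 min in modified RIPA buffer (pH 7.4) with protease and phosphatase inhibitors. 20 µg protein resolved on 12% SDS-PAGE and transferred to nitrocellulose. Blots probed for phospho-MKP1 and c-Fos (primary 1:1000, HRP secondary 1:10,000), detected by chemiluminescence. α-actin used as loading control.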

[4] = Circular dichroism spectroscopy; format: physicochemical; conditions: 15 µM peptide, 100 mM KCl, 5 mM HEPES, pH 7
Summary of the method: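 Peptide at 15 µM in 100 mM KCl, 5 mM HEPES, pH 7.0, in a 1.0 mm quartz cuvette, run at 25°C and 40°C. Spectra are the average of four scans, collected at 1 nm intervals with 2 nm bandwidth.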

TR146 cells [5] = assay: Calcium flux; format: cell-based, human; conditions: Fura-2, readings up to 3 h
Summary of the method: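 Confluent TR146 monolayers loaded for 1 h at 37°C/5% CO2 with Fura-2 (2.5 mM stock in Pluronic F-127/DMSO) plus probenecid in HEPES-buffered saline (2 mM CaCl2, 10 mM glucose, pH 7.4). Dye then replaced by saline. Baseline read for 10 min at excitation 340 nm/emission 520 nm. Peptides added at different concentrations. Cytosolic calcium expressed as a fluorescence ratio.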

TR146 cells [6] = assay: Cytokine determination in culture supernatants; format: cell-based, human; conditions: for Induction of cytokines (G-CSF) by peptide fragments: 15 µM, 24 h, individually or in combination
[7] = FRET intercalation into phospholipid liposomes; conditions: phospholipid liposomes (DOPC with or without cholesterol), 100 mM KCl, 5 mM HEPES, pH 7.0
Summary of the method: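 Probe-dilution FRET assay. Phospholipid liposomes carried 1% (mol/mol) each of donor NBD-PE and acceptor rhodamine-PE. Lipids were dried from chloroform, taken up in 100 mM KCl, 5 mM HEPES, pH 7.0, and tip-sonicated. They then went through three 30 min cycles of 60°C heating and 4°C cooling and were held at 4°C for at least 12 h. After test peptide addition, intercalation was read as the rise in the donor (531 nm) to acceptor (593 nm) intensity ratio.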

[8] = test system: multiple human epithelial cell types; assay: Direct lysis of epithelial cells; format: cell-based; conditions: not shown
red blood cells = assay: Hemolysis of red blood cells; format: cell-based; conditions: not shown
TR146 cells [9] = assay: Transcription factor; format: cell-based, human; conditions: 3 h post-stimulation, sub-lytic concentrations
Summary of the method: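 Serum-starved TR146 cells treated for 3 h in serum-free DMEM. Nuclear proteins recovered by differential lysis. 5 µg nuclear extract assayed for c-Fos DNA binding by plate-based transcription factor ELISA. Results expressed as fold-change in A450nm relative to resting cells.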

TR146 cells [10] = assay: Whole cell patch clamp; format: cell-based, human; conditions: membrane potential −60 mV, room temperature
Summary of the method: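 TR146 cells cultured 48 h and recorded at 10–30% confluence while superfused with modified Krebs solution (pH 7.4). Pipettes 5–7 MΩ, filled with potassium acetate/KCl/HEPES/EGTA solution (free Ca2+ 40 nM). Current-voltage curves from 1 s steps, −100 to +50 mV. Treatments added to superfusate at final concentration, with vehicle controls and an ionomycin positive control. Cells analysed counted per condition.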

## SIIGIIMGILGNIPQVIQIIMSIVKAFKGNK [Ece1-III62–92K]
TR146 cells [1]; 24 h post-stimulation
  Induction of damage (LDH release): induces
[2]
  Permeabilization of tethered lipid membranes (conductance): induces
Planar lipid bilayers
  Lesions induced in planar lipid membranes: heterogeneous and transient lesions leading to membrane rupture
TR146 cells [3]
  Induction of p-MKP1 and c-Fos: induces
[4]
  Secondary structure by circular dichroism: α-helical
TR146 cells [5]
  Calcium influx (intracellular calcium level): induces
TR146 cells [6]; 24 h post-stimulation
  Induction of G-CSF secretion: induces
  Induction of IL-1α secretion: induces
[7]
  Intercalation into lipid membranes (FRET): induces

## Ece1-III62–85: N-terminal hydrophobic region of Ece1-III62–93
TR146 cells [1]
  Damage of epithelial cells (LDH release) by peptide fragments: Neither
TR146 cells [3]
  Induction of p-MKP1 and c-Fos by peptide fragments: Neither
TR146 cells [6]
  Induction of cytokines (G-CSF) by peptide fragments: Neither

## SIIGIIMGILGNIPQVIQIIMSIVKAFKGNKR [Ece1-III62–93]
TR146 cells [1]; 24 h post-stimulation
  Concentrations required to induce damage (LDH release): 70 µM
  Induction of damage (LDH release): induced
[8]
  Direct lysis of multiple human epithelial cell types: directly lyse multiple human epithelial cell types
[2]
  Permeabilization of tethered lipid membranes (conductance): enhanced in the presence of cholesterol
Red blood cells
  Hemolysis of red blood cells: induce hemolysis of red blood cells
TR146 cells [9]
  Concentrations sufficient to induce c-Fos DNA binding: 1.5 to 15 µM
Planar lipid bilayers
  Lesions induced in planar lipid membranes: heterogeneous and transient lesions leading finally to a rupture of the membrane
TR146 cells [3]
  Induction of p-MKP1 and c-Fos: induced
TR146 cells [10]
  Evoked current in epithelial cells (patch clamp): causes an inward current
[4]
  Secondary structure by circular dichroism: α-helical conformation
TR146 cells [5]
  Calcium influx (intracellular calcium level): associated with calcium influx
TR146 cells [6]; 24 h post-stimulation
  Concentrations required to induce damage-associated cytokine IL-1α: 70 µM
  Concentrations required to induce damage-associated cytokine IL-6: 70 µM
  Concentrations sufficient to induce G-CSF: 1.5 to 15 µM
  Concentrations sufficient to induce GM-CSF: 1.5 to 15 µM
TR146 cells [6]; 24 h post-stimulation, peptides 1.5 – 70 µM
  Induction of cytokines: induced
[7]
  Intercalation into lipid membranes (FRET): able to efficiently intercalate; also recorded: slightly enhanced intercalation for pure DOPC

## Ece1-III86–93: C-terminal hydrophilic region of Ece1-III62–93 (KAFKGNKR; UniProt Q07730 86-93, looked up, fragment)
TR146 cells [1]
  Damage of epithelial cells (LDH release) by peptide fragments: Neither
TR146 cells [3]
  Induction of p-MKP1 and c-Fos by peptide fragments: Neither
TR146 cells [6]
  Induction of cytokines (G-CSF) by peptide fragments: Neither

## Ece1-III62–93AA: Ece1-III62–93 with C-terminal KR motif substituted to AA
TR146 cells [1]; 24 h post-stimulation
  Induction of damage (LDH release): significantly reduced
[2]
  Permeabilization of tethered lipid membranes (conductance): significantly reduced
TR146 cells [3]
  Induction of p-MKP1 and c-Fos: still induced
TR146 cells [5]
  Calcium influx (intracellular calcium level): significantly reduced
TR146 cells [6]; 24 h post-stimulation
  Induction of G-CSF secretion: still induced
[7]
  Intercalation into lipid membranes (FRET): did not affect membrane intercalation
